# Assays:
# [1] = Apparent permeability across apical to basolateral side in human Caco-2 cells
# Cytochrome P450 3A4 [2] = biological target: T1, Cytochrome P450 3A4 (Homo sapiens, UniProt P08684); assay: Inhibition of CYP3A4 (unknown origin)
# Cytochrome P450 2D6 = Cytochrome P450 2D6 (Homo sapiens, UniProt P10635); assay: Inhibition of CYP2D6 (unknown origin)
# [3] = Plasma protein binding in rat at 1 uM
# [4] = rat, in vivo, po, 5 mg/kg, 24 h
# Cytochrome P450 2C9 = Cytochrome P450 2C9 (Homo sapiens, UniProt P11712); assay: Inhibition of CYP2C9 (unknown origin)
# [5] = Metabolic stability in human hepatocytes assessed as intrinsic clearance measured per 10^6 cells
# [6] = rat, in vivo, iv, 1 mg/kg, 24 h
# Wee1-like protein kinase = Wee1-like protein kinase (Homo sapiens, UniProt P30291); assay: Inhibition of WEE1 (unknown origin)
# [7] = biological target: T2, Membrane-associated tyrosine- and threonine-specific cdc2-inhibitory kinase (Homo sapiens, UniProt Q99640)
# T2 sequence (Q99640 whole entry): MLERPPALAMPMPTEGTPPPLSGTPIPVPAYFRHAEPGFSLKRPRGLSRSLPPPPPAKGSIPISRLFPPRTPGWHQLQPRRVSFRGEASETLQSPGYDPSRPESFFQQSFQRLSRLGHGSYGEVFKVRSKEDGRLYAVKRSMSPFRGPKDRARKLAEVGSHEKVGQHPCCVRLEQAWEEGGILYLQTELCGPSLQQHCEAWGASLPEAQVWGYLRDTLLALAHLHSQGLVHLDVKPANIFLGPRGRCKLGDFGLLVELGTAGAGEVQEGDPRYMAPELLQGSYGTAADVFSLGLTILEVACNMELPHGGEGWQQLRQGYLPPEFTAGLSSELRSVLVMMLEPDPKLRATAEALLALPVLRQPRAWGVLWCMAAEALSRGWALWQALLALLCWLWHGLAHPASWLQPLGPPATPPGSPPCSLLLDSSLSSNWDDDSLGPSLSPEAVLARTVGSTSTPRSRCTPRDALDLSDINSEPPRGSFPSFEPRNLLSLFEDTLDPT
# Ephrin type-B receptor 3 = biological target: T3, Ephrin type-B receptor 3 (Homo sapiens, UniProt P54753); assay: Inhibition of full length Nano-luc fused EPHB3 in human HEK-293T cells incubated for 2 hrs by cell based NanoBRET target engagement assay
# T3 sequence (P54753 whole entry): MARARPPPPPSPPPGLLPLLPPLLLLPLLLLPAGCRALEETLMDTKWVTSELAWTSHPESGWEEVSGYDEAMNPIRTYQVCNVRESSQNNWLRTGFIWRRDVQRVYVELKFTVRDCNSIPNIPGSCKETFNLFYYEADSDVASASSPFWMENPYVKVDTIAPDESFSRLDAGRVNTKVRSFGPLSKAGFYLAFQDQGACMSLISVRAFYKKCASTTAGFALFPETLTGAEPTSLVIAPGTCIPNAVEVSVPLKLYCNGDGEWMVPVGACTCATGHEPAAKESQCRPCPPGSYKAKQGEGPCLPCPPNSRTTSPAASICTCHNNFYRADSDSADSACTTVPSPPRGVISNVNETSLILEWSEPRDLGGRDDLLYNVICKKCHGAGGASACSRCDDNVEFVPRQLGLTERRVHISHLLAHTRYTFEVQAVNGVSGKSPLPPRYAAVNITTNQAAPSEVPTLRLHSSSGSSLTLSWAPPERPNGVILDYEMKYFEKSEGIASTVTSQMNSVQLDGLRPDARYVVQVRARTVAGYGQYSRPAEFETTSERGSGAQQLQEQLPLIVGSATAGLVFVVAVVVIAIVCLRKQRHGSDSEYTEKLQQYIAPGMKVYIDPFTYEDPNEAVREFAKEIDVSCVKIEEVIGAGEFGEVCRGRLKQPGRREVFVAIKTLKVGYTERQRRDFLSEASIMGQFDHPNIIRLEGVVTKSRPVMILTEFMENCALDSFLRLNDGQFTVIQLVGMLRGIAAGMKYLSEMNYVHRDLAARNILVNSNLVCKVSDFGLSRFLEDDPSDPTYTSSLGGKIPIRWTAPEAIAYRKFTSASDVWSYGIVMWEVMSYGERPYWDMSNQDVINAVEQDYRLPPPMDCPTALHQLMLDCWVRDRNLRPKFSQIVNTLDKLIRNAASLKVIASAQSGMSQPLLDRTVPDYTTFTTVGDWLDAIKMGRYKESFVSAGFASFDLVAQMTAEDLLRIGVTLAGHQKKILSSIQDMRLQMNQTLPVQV
# Summary of the method: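 HEK293T cells transiently transfected with the NanoLuc–kinase fusion vector plus carrier DNA and left overnight at 37 °C/5% CO2. Cells were resuspended in phenol red-free Opti-MEM at 17000 cells/well with the tracer. They were then exposed to compound for 2 h at 37 °C, and substrate/inhibitor mix was added. Acceptor (610 nm) and donor (450 nm) emissions were read.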
# [8] = Oral bioavailability in CD-1 mouse at 2.5 to 5 mg/kg measured upto 24 hrs by HPLC-LCMS analysis; type: ADME, organism-based; settings: in vivo, dose 2.5-5 mg/kg
# Summary of the method: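 Female CD1 mice (20–30 g) dosed IV at 1 mg/kg as a solution. Oral dosing at 2.5 or 5 mg/kg as a suspension in 0.5% methyl cellulose. […] Non-compartmental analysis.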
# [9] = Plasma protein binding in human at 1 uM; type: ADME, cell-free
# Summary of the method: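 Plasma protein binding measured at 1 μM compound in human plasma, with rat plasma run alongside.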
# [10] = Oral bioavailability in Cynomolgous monkey at 1 mg/kg measured upto 24 hrs by reversed phase LCMS analysis; type: ADME, organism-based, Macaca fascicularis; settings: cynomolgus monkey, in vivo
# Cytochrome P450 3A4 [11] = biological target: T1, Cytochrome P450 3A4; assay: Induction of CYP3A4 in human hepatocytes at 3 uM relative to rifampicin; type: ADME, cell-based, Hepatocyte
# Summary of the method: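 Single-donor human hepatocytes exposed at 3 μM. CYP3A4 induction expressed as % of the 10 μM rifampicin positive control.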
# [12] = Oral bioavailability in Beagle dog at 1 mg/kg measured upto 24 hrs by reversed phase LCMS analysis; type: ADME, organism-based, Canis lupus familiaris; settings: in vivo
# Sequence of Cytochrome P450 2C9 (P11712 whole entry): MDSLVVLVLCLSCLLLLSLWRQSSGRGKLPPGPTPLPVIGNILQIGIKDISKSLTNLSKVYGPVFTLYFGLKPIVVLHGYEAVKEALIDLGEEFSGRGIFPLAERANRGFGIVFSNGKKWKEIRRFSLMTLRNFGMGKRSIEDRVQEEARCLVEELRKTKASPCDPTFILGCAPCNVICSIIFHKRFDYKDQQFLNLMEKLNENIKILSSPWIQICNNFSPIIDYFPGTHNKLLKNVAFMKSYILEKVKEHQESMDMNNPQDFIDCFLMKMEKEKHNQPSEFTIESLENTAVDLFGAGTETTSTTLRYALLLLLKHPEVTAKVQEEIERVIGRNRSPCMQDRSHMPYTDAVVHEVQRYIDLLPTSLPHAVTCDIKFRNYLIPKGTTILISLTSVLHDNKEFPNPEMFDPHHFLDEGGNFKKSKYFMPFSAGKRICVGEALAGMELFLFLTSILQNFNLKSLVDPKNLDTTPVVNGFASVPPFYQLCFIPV
# Sequence of Cytochrome P450 2D6 (P10635 whole entry): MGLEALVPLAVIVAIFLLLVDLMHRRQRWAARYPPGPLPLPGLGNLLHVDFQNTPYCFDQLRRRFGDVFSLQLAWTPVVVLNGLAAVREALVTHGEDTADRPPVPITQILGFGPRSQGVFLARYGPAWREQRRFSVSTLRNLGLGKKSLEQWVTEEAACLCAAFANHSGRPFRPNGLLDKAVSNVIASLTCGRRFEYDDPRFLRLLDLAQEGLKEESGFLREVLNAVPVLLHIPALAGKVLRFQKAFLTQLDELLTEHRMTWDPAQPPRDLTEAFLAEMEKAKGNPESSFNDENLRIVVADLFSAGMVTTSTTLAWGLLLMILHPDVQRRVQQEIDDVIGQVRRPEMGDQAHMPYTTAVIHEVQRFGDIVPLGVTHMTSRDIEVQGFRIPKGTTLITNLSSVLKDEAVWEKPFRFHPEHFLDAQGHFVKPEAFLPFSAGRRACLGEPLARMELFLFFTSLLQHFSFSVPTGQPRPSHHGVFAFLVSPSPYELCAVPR
# Sequence of Wee1-like protein kinase (P30291 whole entry): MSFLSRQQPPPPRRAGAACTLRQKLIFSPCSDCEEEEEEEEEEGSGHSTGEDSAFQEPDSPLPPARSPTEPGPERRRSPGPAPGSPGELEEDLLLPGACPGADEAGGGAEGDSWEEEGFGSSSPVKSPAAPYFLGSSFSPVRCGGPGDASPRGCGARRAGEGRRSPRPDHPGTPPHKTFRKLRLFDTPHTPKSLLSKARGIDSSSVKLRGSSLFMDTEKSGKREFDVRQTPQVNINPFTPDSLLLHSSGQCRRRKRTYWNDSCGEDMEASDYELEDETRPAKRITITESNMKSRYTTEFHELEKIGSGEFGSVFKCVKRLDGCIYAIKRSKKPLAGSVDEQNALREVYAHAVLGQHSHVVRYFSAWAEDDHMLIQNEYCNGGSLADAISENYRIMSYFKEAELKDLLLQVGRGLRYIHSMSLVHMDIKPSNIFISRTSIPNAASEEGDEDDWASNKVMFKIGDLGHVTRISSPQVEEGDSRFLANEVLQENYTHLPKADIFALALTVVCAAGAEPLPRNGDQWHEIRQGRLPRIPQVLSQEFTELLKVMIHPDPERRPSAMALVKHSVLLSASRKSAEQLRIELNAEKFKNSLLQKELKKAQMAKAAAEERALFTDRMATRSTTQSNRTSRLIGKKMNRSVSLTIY
# T1 sequence (P08684 whole entry): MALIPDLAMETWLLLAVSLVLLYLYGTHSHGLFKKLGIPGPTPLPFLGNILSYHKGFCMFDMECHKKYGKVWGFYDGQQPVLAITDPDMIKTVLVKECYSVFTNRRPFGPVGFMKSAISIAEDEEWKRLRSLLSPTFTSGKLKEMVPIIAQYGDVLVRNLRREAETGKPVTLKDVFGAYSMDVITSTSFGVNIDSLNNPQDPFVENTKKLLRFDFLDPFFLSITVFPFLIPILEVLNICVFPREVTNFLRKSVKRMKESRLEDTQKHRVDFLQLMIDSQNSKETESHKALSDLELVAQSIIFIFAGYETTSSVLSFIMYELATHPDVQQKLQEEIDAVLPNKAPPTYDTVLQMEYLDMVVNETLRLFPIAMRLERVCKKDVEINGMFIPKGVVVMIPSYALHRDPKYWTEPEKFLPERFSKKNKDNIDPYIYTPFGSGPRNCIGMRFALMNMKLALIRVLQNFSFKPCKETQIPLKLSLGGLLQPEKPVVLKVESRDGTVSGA
structure (smiles),measurement,setting,value
Cc1ccc(O)c(C)c1-n1c(N)c(C(N)=O)c2nc(N3CCOCC3)cnc21,Papp,[1],5.8 10^-6 cm/s
same,IC50,Cytochrome P450 3A4 [2],> 30 µM
same,IC50,Cytochrome P450 2D6,> 30 µM
same,PPB,[3],62.8%
same,F,[4],18%
same,IC50,Cytochrome P450 2C9,> 30 µM
same,CLH,[5],< 3 µL/min
same,CL free,[6],151 mL/min/kg
Cc1ccc(O)c(C)c1-n1c(N)c(C(N)=O)c2nc3ccccc3nc21,IC50,Wee1-like protein kinase,0.58 µM
Cc1cnc2c(c1)c(C(N)=O)c(N)n2-c1c(C)ccc(O)c1C,PPB,[3],73.8%
same,F,[4],62%
same,CL free,[6],76 mL/min/kg
Cc1ccc(O)c(C)c1-n1c(N)c(C(N)=O)c2nc3cccc(Br)c3nc21,IC50,[7],< 0.003 µM
Cc1ccc(O)c(C)c1-n1c(N)c(C(N)=O)c2nc3cccc(C4=CCCC4)c3nc21,IC50,[7],< 0.003 µM
Cc1ccc(O)c(Cl)c1-n1c(N)c(C(N)=O)c2nc3ccccc3nc21,IC50,Wee1-like protein kinase,0.94 µM
same,IC50,Ephrin type-B receptor 3,0.007 µM
Cc1ccc(O)c(C)c1-n1c(N)c(C(N)=O)c2nccnc21,Papp,[1],19 10^-6 cm/s
same,IC50,Cytochrome P450 3A4 [2],> 30 µM
same,IC50,Cytochrome P450 2D6,> 30 µM
same,PPB,[3],81%
same,F,[4],56%
same,IC50,Cytochrome P450 2C9,> 30 µM
same,CLH,[5],< 3 µL/min
same,CL free,[6],81 mL/min/kg
Cc1ccc(Cl)c(C)c1-n1c(N)c(C(N)=O)c2nc3ccccc3nc21,IC50,[7],> 20 µM
Cc1ccc(O)cc1-n1c(N)c(C(N)=O)c2cc3ccccc3nc21,IC50,Ephrin type-B receptor 3,0.007 µM
NC(=O)c1c(N)n(-c2cccc3[nH]ncc23)c2nc3ccccc3nc12,IC50,Wee1-like protein kinase,5.2 µM
Cc1ccc(O)c(C)c1-n1c(N)c(C(N)=O)c2cc(Cl)cnc21,Papp,[1],18.3 10^-6 cm/s
same,F,[8],21%
same,IC50,Cytochrome P450 3A4 [2],> 30 µM
same,IC50,Cytochrome P450 2D6,> 30 µM
same,PPB,[9],89.6%
same,F,[10],32%
same,PPB,[3],88.1%
same,F,[4],37%
same,IC50,Cytochrome P450 2C9,26 µM
same,hepatocyte CLint,[5],4.5 µL/min/1e6 cells
same,CL free,[6],215 mL/min/kg
same,Activity,Cytochrome P450 3A4 [11],26.7%
same,F,[12],33%
NC(=O)c1c(N)n(-c2c(Cl)ccc(O)c2Cl)c2nc3ccccc3nc12,IC50,Wee1-like protein kinase,0.22 µM
Cc1c(O)cccc1-n1c(N)c(C(N)=O)c2nc3ccccc3nc21,IC50,Wee1-like protein kinase,2.2 µM
Cc1ccc(C(F)F)cc1-n1c(N)c(C(N)=O)c2nc3ccccc3nc21,IC50,[7],> 20 µM
